In one experiment the target is T1, STAT1:STAT1 homodimers (Mus musculus, UniProt P42225).
T1 sequence (P42225 2-749 limits assumed): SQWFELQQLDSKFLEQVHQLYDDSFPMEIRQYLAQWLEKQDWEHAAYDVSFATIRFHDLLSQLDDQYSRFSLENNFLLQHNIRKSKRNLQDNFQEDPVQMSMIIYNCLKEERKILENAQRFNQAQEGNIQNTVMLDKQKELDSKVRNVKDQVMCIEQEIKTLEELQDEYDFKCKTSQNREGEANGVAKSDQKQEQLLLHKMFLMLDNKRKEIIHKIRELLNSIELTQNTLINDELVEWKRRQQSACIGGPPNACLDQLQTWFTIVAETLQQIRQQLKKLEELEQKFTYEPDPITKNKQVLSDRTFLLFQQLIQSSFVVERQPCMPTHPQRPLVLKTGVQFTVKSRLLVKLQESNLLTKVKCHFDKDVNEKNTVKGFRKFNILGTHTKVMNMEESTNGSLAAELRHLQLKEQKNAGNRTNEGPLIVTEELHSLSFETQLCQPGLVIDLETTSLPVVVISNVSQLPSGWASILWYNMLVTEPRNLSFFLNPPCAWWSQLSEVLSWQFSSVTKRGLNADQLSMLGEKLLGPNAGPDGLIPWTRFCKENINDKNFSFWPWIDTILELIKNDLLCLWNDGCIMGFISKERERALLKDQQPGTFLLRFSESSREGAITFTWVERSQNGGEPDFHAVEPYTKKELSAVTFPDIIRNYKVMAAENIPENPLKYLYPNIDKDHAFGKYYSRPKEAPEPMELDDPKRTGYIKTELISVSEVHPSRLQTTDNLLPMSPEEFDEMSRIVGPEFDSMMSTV
The experiment is classed as biochemical. Particulars: 10 µM, MGFe probe (Fig. S6).

The test system of another experiment is STAT5:STAT5 homodimers. It is filed as biochemical. Conditions: 10 µM, MGFe probe (Fig. S6).
Experiment [1] concerns MDA-MB-231 or MDA-MB-468 cells. Kind of experiment: Cell viability/growth of breast cancer cells harboring active STAT3. It is filed as cell-based, human. Particulars: for viability, anchorage-dependent and independent growth, and colony formation: at 1 μM or less; for activity against breast cancer cells: up to 10 μM.
The next experiment concerns MDA-MB-231 cells. Briefly: Clonogenic. Particulars: treated once. The experiment is classed as cell-based, human. The gist of the method: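 Cells were seeded as single-cell cultures at 250 cells per well. They were treated once the next day with test compound at 0–1 μM and cultured until large colonies were visible. Colonies were stained with crystal violet for 4 h and photographed. Data came from three independent determinations.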

The conditions of experiment [2]: cited from earlier work.

Take `O=C(O)c1ccc(N(Cc2ccc(C3CCCC3)cc2)C(=O)[C@H]2CCN2S(=O)(=O)c2c(F)c(F)c(F)c(F)c2F)cc1O` [Compound 5e]: the “effect on DNA-binding activity of STAT1:STAT1 homodimers” value (“effect … of STAT1:STAT1 homodimers” for short) on STAT1:STAT1 homodimers is listed as “minimal effect”. The “effect on DNA-binding activity of STAT5:STAT5 homodimers” value (shortened to “effect … of STAT5:STAT5 homodimers”) in the experiment on STAT5:STAT5 homodimers is reported as “minimal effect”.
For the molecule `O=C(O)c1cc(F)c(N(Cc2ccc(C3CCCCC3)cc2)C(=O)[C@H]2CCN2S(=O)(=O)c2c(F)c(F)c(F)c(F)c2F)cc1O` [Compound 5i], the “effect … of STAT1:STAT1 homodimers” value on STAT1:STAT1 homodimers is “minimal effect”. Moreover, the “effect … of STAT5:STAT5 homodimers” value with STAT5:STAT5 homodimers is given as “minimal effect”.
Consider `O=C(NO)c1ccc(N(Cc2ccc(C3CCCCC3)cc2)C(=O)[C@H]2CCN2S(=O)(=O)c2c(F)c(F)c(F)c(F)c2F)c(F)c1` [Compound 8f], for which, at STAT1:STAT1 homodimers, the “effect … of STAT1:STAT1 homodimers” value was “minimal effect”. Besides, in the experiment with STAT5:STAT5 homodimers, the “effect … of STAT5:STAT5 homodimers” value is “minimal effect”.
For `COC(=O)c1ccc(N(Cc2cnc(C3CCCCC3)cn2)C(=O)[C@H]2CCN2S(=O)(=O)c2c(F)c(F)c(F)c(F)c2F)c(F)c1` [Compound 7e], in experiment [1], the “viability, anchorage-dependent and independent growth, and colony formation” value is given as “strongly inhibited”. In addition, the “inhibition of colony formation” value is listed as “minimal to moderate inhibition of colony formation” in the experiment with MDA-MB-231 cells (0.5 μM) and “near-complete inhibition” in the experiment with MDA-MB-231 cells (1 μM).
The like results for `COC(=O)c1ccc(N(Cc2cnc(C3CCCCC3)cn2)C(=O)[C@H]2CCN2S(=O)(=O)c2c(F)c(F)c(F)c(F)c2F)cc1O` [Compound 7f] were, in that order, “strongly inhibited”, “minimal to moderate inhibition of colony formation” and “significant inhibition”.
Take `O=C(O)c1ccc(N(Cc2ccc(C3CCOCC3)cc2)C(=O)[C@H]2CCN2S(=O)(=O)c2c(F)c(F)c(F)c(F)c2F)cc1O` [Compound 5g]: on STAT1:STAT1 homodimers, the “effect … of STAT1:STAT1 homodimers” value is given as “minimal effect”. Moreover, the “effect … of STAT5:STAT5 homodimers” value in the experiment with STAT5:STAT5 homodimers is on record as “minimal effect”.
With `O=C(NO)c1ccc(N(Cc2ccc(C3CCCCC3)cn2)C(=O)[C@H]2CCN2S(=O)(=O)c2c(F)c(F)c(F)c(F)c2F)c(F)c1` [Compound 8l], the “activity against breast cancer cells” value in experiment [1] is given as “weakly active”.
For `O=C(NO)c1ccc(N(Cc2ccc(C3CCCCC3)cc2)C(=O)[C@H]2CCN2S(=O)(=O)c2c(F)c(F)c(F)c(F)c2F)cc1O` [Compound 8d], at STAT1:STAT1 homodimers, the “effect … of STAT1:STAT1 homodimers” value was “minimal effect”. Besides, in the experiment on STAT5:STAT5 homodimers, the “effect … of STAT5:STAT5 homodimers” value was “minimal effect”.
For `O=C(O)c1ccc(N(Cc2ccc(C3CCCCC3)cc2)C(=O)[C@H]2CCN2S(=O)(=O)c2c(F)c(F)c(F)c(F)c2F)cc1O` [Compound 5a, (R)-4-(N-(4-cyclohexylbenzyl)-1-((perfluorophenyl)sulfonyl)azetidine-2-carboxamido)-2-hydroxybenzoic acid], the “activity against breast cancer cells” value in experiment [1] was “no activity”.
For `CN(CC(=O)N(Cc1ccc(C2CCCCC2)cc1)c1ccc(C(=O)NO)cc1)S(=O)(=O)c1c(F)c(F)c(F)c(F)c1F` [SH5-07], the “cellular activities of parent lead compounds” value (“cellular activities” below) in experiment [2] is 3.8 µM.
On to `CN(CC(=O)N(Cc1ccc(C2CCCCC2)cc1)c1ccc(C(=O)O)c(O)c1)S(=O)(=O)c1c(F)c(F)c(F)c(F)c1F` [BP-1-102], for which the “cellular activities” value in experiment [2] is 10 to 20 µM.
Take `CN(CC(=O)N(Cc1ccc(C2CCCCC2)cc1)c1ccc(C(=O)O)cc1)S(=O)(=O)c1c(F)c(F)c(F)c(F)c1F` [SH4-54]: the “cellular activities” value in experiment [2] is 4.5 µM.
Turning to `O=C(O)c1ccc(N(Cc2ccc(C3CCOCC3)nc2)C(=O)[C@H]2CCN2S(=O)(=O)c2c(F)c(F)c(F)c(F)c2F)cc1O` [Compound 5n], the “effect … of STAT1:STAT1 homodimers” value on STAT1:STAT1 homodimers is reported as “minimal effect”. For the same molecule, in the experiment with STAT5:STAT5 homodimers, the “effect … of STAT5:STAT5 homodimers” value is recorded as “minimal effect”.
As to `O=C(O)c1ccc(N(Cc2ccc(C3CCCCC3)nc2)C(=O)[C@H]2CCN2S(=O)(=O)c2c(F)c(F)c(F)c(F)c2F)cc1O` [Compound 5m], at STAT1:STAT1 homodimers, the “effect … of STAT1:STAT1 homodimers” value was “minimal effect”. For the same molecule, the “effect … of STAT5:STAT5 homodimers” value in the experiment on STAT5:STAT5 homodimers is given as “minimal effect”.
